“And” between values parts separate entries of the source, which are not always exact repeats. Equal values may be shown once. Read-outs that look alike come from different tables or passages of the source. Blank lines part the entries; values can stand above or below the compound they belong to.
Experiments:
[1] = DPPH radical scavenging, 96-well colorimetric assay; type: biochemical; conditions: read-out: DPPH radical scavenging IC50 value; 30 minutes incubations; mean ± SD, n = 3
[2] = system: normal periodontal ligament fibroblasts (PDL); assay: Cytotoxicity in normal periodontal ligament fibroblasts; type: cell-based
How it was run: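 Normal periodontal ligament fibroblasts exposed to test compound for 72 h. […] Selectivity index is the compound's IC50 on PDL divided by its IC50 on a given cancer cell line.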

[3] = system: skin melanoma A375.s2 cell line; assay: Antiproliferation, sulforhodamine B colorimetric bioassay, A375.s2; type: cell-based; conditions: read-out: Cytotoxicity (as of %Control) IC50, A375.s2; 72 h incubations, SRB; mean ± SD, n = 3-4
[4] = system: breast carcinoma MCF7 cell line; assay: Antiproliferation, sulforhodamine B colorimetric bioassay, MCF7; type: cell-based; conditions: read-out: Cytotoxicity (as of %Control) IC50, MCF7, 72 h incubations, SRB, mean ± SD, n = 3-4
[5] = system: breast carcinoma T47D cell line; assay: Antiproliferation, sulforhodamine B colorimetric bioassay, T47D; type: cell-based; conditions: read-out: Cytotoxicity (as of %Control) IC50, T47D, 72 h incubations, SRB, mean ± SD, n = 3-4
[6] = system: Nitric oxide synthase / NO in LPS prompted RAW264.7 macrophages; type: cell-based; conditions: mean ± SD, n = 3

IC50 [1]: 3.37 µM
SMILES: O=C1O[C@H]([C@@H](O)CO)C(O)=C1O [Ascorbic acid, ascorbic acid]

SMILES: N.N.[Cl][Pt][Cl] [Cisplatin, cisplatin]
IC50 PDL Fibro ([2]; 72h incubations, mean ± SD, n = 3): (0.21 ± 0.04) µg/mL
IC50 ([2]; read-out: IC50 PDL Fibro, 72h incubations, mean ± SD, n = 3): 710 ± 130 nM
IC50 [3]: 700 ± 100 nM
IC50 [4]: 92.6 ± 12.5 µM
IC50 ([4]; listed as cisplatin): 92.6 µM
IC50 [5]: 45.1 ± 7.84 µM
IC50 ([5]; listed as cisplatin): 45.2 µM and 45 µM

IC50 ([6]; Mus musculus, RAW264.7, 24 h, read-out: NOS- IC50 value (NO scavenging/antiinflammation), LPS prompted RAW264.7, 24h incubations, Griess assay): 55.1 µM and 26.9 µg/mL
IC50 ([6]; read-out: NOS- IC50 value (NO scavenging/antiinflammation), LPS prompted RAW264.7, 24h incubations, Griess assay): 55.1 ± 2.25 µM
SMILES: COc1ccc2c(c1)c(CC(=O)O)c(C)n2C(=O)c1ccc(Cl)cc1 [Indomethacin, indomethacin]

From paper PMC9727339 (Asian Pacific Journal of Cancer Prevention : APJCP, 2022)
